Assay results: ChEMBL document CHEMBL3526116, “Toxicological evaluation of acyl glucuronides of nonsteroidal anti-inflammatory drugs using human embryonic kidney 293 cells stably expressing human UDP-glucuronosyltransferase and human hepatocytes” (Drug Metab Dispos, 2011); call rule not given here

How the values were obtained:
[1] = target: T1, UDP-glucuronosyltransferase 1A3 (Homo sapiens, UniProt P35503); experiment: Activity of human UGT1A3 expressed in HEK293 cells assessed as enzyme-mediated compound formation per 2 x 10^5 cells treated with diclofenac at 0.1 mM measured at 24 hrs by LC-MS/MS analysis; assay type: ADME, cell-based; settings: hek293, 24 h, 100 µM
T1 sequence (P35503 whole entry): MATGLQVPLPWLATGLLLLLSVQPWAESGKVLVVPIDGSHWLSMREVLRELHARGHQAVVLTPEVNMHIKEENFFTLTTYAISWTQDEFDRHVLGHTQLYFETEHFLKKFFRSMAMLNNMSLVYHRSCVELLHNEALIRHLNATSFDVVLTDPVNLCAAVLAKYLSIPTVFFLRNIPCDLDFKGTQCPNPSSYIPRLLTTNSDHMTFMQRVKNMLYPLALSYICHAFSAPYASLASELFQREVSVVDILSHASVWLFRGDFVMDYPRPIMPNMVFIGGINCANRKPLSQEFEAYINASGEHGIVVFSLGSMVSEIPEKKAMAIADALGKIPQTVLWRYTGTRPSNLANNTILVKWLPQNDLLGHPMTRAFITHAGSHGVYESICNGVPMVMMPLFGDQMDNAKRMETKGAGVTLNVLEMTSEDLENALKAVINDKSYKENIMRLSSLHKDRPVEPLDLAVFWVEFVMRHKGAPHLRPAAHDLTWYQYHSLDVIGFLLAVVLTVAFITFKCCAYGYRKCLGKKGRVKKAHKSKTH
Summary of the method: (§1)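 HEK293 stably expressing human UGT1A3 (G418-selected), 2 x 10^5 cells/well in 1 mL DMEM with 0.5% FBS, exposed immediately to drug for 6, 12 or 24 h; DMSO ≤0.1% final. Cells and medium separated by centrifugation, cell fraction resuspended in PBS; aliquots mixed 1:1 with methanol/acetic acid (100:1), spun, supernatant analysed by LC-MS/MS. Triplicate determinations, mean ± SD.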

[2] = Drug level in cell culture medium treated with diclofenac at 0.1 mM measured at 6 hrs by LC-MS/MS analysis in presence of acyl glucuronidation inhibitor (-)-borneol; assay type: physicochemical; settings: 100 µM
[3] = target: T1, UDP-glucuronosyltransferase 1A3; experiment: Activity of human UGT1A3 expressed in HEK293 cells assessed as enzyme-mediated compound formation in cell culture medium treated with diclofenac at 0.1 mM by LC-MS/MS analysis; assay type: ADME, cell-based; settings: hek293, 100 µM, TDE = time-dependent effect; summary of the method: as §1
[4] = Drug level in cell culture medium treated with diclofenac at 0.1 mM measured at 6 hrs by LC-MS/MS analysis in absence of acyl glucuronidation inhibitor (-)-borneol; assay type: physicochemical; settings: 100 µM
[5] = target: T1, UDP-glucuronosyltransferase 1A3; experiment: Activity of human UGT1A3 expressed in HEK293 cells assessed as enzyme-mediated compound formation in cell culture medium treated with diclofenac at 0.1 mM measured at 6 to 24 hrs by LC-MS/MS analysis; assay type: ADME, cell-based; settings: hek293, 100 µM; summary of the method: as §1
[6] = test system: Hepatocyte; experiment: Drug level in human hepatocytes assessed per 2 x 10^5 cells treated with diclofenac at 0.1 mM measured at 6 hrs by LC-MS/MS analysis in absence of acyl glucuronidation inhibitor (-)-borneol; assay type: ADME, cell-based; settings: 100 µM
[7] = test system: Hepatocyte; experiment: Drug level in human hepatocytes assessed per 2 x 10^5 cells treated with diclofenac at 0.1 mM measured at 6 hrs by LC-MS/MS analysis in presence of acyl glucuronidation inhibitor (-)-borneol; assay type: ADME, cell-based; settings: 100 µM
[8] = test system: HEK293; experiment: Cytotoxicity against mock transfected HEK293 cells assessed as decrease in cell viability at 1 mM by MTT assay; assay type: cell-based; settings: human, hek293, 1000 µM; TDE = time-dependent effect
[9] = test system: HEK293; experiment: Cytotoxicity against HEK293 cells expressing UGT1A3 assessed as decrease in cell viability by measuring intracellular ATP content at 1 mM by CellTiter-Glo luminescent assay; assay type: ADME, cell-based; settings: human, hek293, 1000 µM; TDE = time-dependent effect
Summary of the method: (§2)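 UGT1A3 or UGT1A4 stable HEK293 cells, 2 x 10^4 cells/well in 0.1 mL DMEM with 0.5% FBS, drug for 6, 12 or 24 h. Viability from intracellular ATP via CellTiter-Glo luminescence, expressed as percent of control cells. Mean ± SD of triplicates.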

[10] = test system: HEK293; experiment: Cytotoxicity against HEK293 cells expressing UGT assessed as decrease in cell viability at 1 mM measured up to 72 hrs by MTT assay; assay type: ADME, cell-based; settings: human, hek293, 72 h, 1000 µM
Summary of the method: (§3)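 Mock and UGT1A3/UGT1A4 stable HEK293 cells given drug for up to 72 h; viability measured by WST-8-based MTT assay.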

[11] = test system: Hepatocyte; experiment: Cytotoxicity against human hepatocytes assessed as decrease in cell viability at 1 mM measured at 6 hrs […] in presence of acyl glucuronidation inhibitor (-)-borneol; assay type: cell-based; settings: 1000 µM
[12] = test system: HEK293; experiment: Cytotoxicity against mock transfected HEK293 cells assessed as decrease in cell viability by measuring intracellular ATP content at 1 mM by CellTiter-Glo luminescent assay; assay type: cell-based; settings: human, hek293, 1000 µM; TDE = time-dependent effect
Summary of the method: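 Mock-transfected HEK293 cells seeded at 2 x 10^4 cells/well in DMEM with 0.5% FBS, drug added at once and incubated 6, 12 or 24 h. Viability read either by WST-8 (CCK-8) formazan absorbance at 450 nm or by intracellular ATP luminescence (CellTiter-Glo), as percent of control cells; mean ± SD of triplicates. Final DMSO ≤0.1%.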

[13] = test system: HEK293; experiment: Cytotoxicity against HEK293 cells expressing UGT1A4 assessed as decrease in cell viability at 1 mM by MTT assay; assay type: ADME, cell-based; settings: human, hek293, 1000 µM; TDE = time-dependent effect
[14] = test system: HEK293; experiment: Cytotoxicity against HEK293 cells expressing UGT assessed as LDH leakage at 1 mM after 6 to 24 hrs by spectrophotometric analysis relative to total cell LDH level; assay type: ADME, cell-based; settings: human, hek293, 1000 µM
Summary of the method: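 Stable UGT-expressing or mock HEK293 lines in DMEM with 0.5% FBS, 2 x 10^4 cells/well, drug for 6, 12 or 24 h. LDH released into medium read at 490 nm (690 nm reference); percentage calculated against maximum release from control cells lysed with 1% Triton X-100.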

[15] = test system: Hepatocyte; experiment: Cytotoxicity against human hepatocytes assessed as decrease in cell viability by measuring intracellular ATP content at 1 mM measured at 6 hrs by CellTiter-Glo luminescent assay in absence of acyl glucuronidation inhibitor (-)-borneol; assay type: cell-based; settings: 1000 µM
Summary of the method: (§4)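 Human hepatocytes (pooled, cryopreserved), 2 × 10^4 cells/well on collagen in HCM with 0.5% FBS and 10 nM estradiol; 30-min preincubation ± 1 mM (-)-borneol, then drug 6 h. Intracellular ATP measured by CellTiter-Glo luminescence, percent of control cells. Triplicates, mean ± SD.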

[16] = test system: Hepatocyte; experiment: Cytotoxicity against human hepatocytes assessed as decrease in cell viability by measuring intracellular ATP content at 1 mM measured at 6 hrs by CellTiter-Glo luminescent assay in presence of acyl glucuronidation inhibitor (-)-borneol; assay type: cell-based; settings: 1000 µM; summary of the method: as §4
[17] = test system: HEK293; experiment: Genotoxicity in HEK293 cells expressing UGT1A3 assessed as DNA strand breaks at 1 mM after 24 hrs by comet assay; assay type: toxicity, cell-based; settings: human, hek293, 24 h, 1000 µM
Summary of the method: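 Alkaline comet assay: HEK/UGT1A3 cells seeded 24 h before, treated 24 h in DMEM with 0.5% FBS (vehicle 0.1% DMSO; MMS 0.1 mM positive control). Cells embedded in LMP agarose, lysed 1 h at 4°C at pH 10, unwound 30 min in NaOH/EDTA, electrophoresed 300 mA 20 min, ethidium-stained; tail moment scored on 150-180 comets over >3 experiments, median (IQR).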

[18] = test system: Hepatocyte; experiment: Cellular uptake in human hepatocytes at 1 mM measured at 6 hrs by LC-MS/MS analysis in absence of acyl glucuronidation inhibitor (-)-borneol; assay type: ADME, cell-based; settings: 1000 µM
Summary of the method: (§5)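 Cryopreserved pooled human hepatocytes on collagen-coated wells, 2 × 10^5 cells/well in HCM medium with 0.5% FBS, preincubated 30 min with or without 1 mM (-)-borneol, then drug for 6 h; DMSO ≤0.2% final. Parent drug in cell fraction measured by LC-MS/MS after methanol/acetic acid extraction. Mean ± SD of triplicates.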

[19] = test system: HEK293; experiment: Cytotoxicity against HEK293 cells expressing UGT1A4 assessed as decrease in cell viability by measuring intracellular ATP content at 1 mM by CellTiter-Glo luminescent assay; assay type: ADME, cell-based; settings: human, hek293, 1000 µM; TDE = time-dependent effect; summary of the method: as §2
[20] = test system: Hepatocyte; experiment: Cellular uptake in human hepatocytes at 1 mM measured at 6 hrs by LC-MS/MS analysis in presence of acyl glucuronidation inhibitor (-)-borneol; assay type: ADME, cell-based; settings: 1000 µM; summary of the method: as §5
[21] = test system: HEK293; experiment: Cytotoxicity against HEK293 cells expressing UGT1A3 assessed as decrease in cell viability at 1 mM by MTT assay; assay type: ADME, cell-based; settings: human, hek293, 1000 µM; TDE = time-dependent effect
[22] = test system: HEK293; experiment: Cytotoxicity against HEK293 cells expressing UGT assessed as decrease in cell viability at 0.1 mM measured up to 72 hrs by MTT assay; assay type: ADME, cell-based; settings: human, hek293, 72 h, 100 µM; summary of the method: as §3
[23] = test system: HEK293; experiment: Cytotoxicity against HEK293 cells expressing UGT1A3 assessed as decrease in cell viability at 0.1 mM measured at 24 hrs by MTT assay; assay type: ADME, cell-based; settings: human, hek293, 24 h, 100 µM
[24] = test system: HEK293; experiment: Cytotoxicity against HEK293 cells expressing UGT1A4 assessed as decrease in cell viability at 0.1 mM measured at 24 hrs […]; assay type: ADME, cell-based; settings: human, hek293, 24 h, 100 µM

For `O=C(Cc1ccccc1Nc1c(Cl)cccc1Cl)O[C@@H]1O[C@H](C(=O)O)[C@@H](O)[C@H](O)[C@H]1O`, the Drug metabolism [1] was 3.8 pmol, the Drug metabolism [2] was 610.5 pmol/mL and the Drug metabolism [3] was “tde”. For the same compound, the Drug metabolism [4] was 2816.1 pmol/mL, the Drug metabolism [5] was 104 pmol/mL and the Drug metabolism [6] was 59.6 pmol. The Drug metabolism [7] was 15.1 pmol.

In the case of `COc1ccc2cc([C@H](C)C(=O)O)ccc2c1` [NAPROXEN], the Activity [8] is reported as “tde”, the Activity [9] is reported as “tde” and the Activity [10] is reported as “Non-toxic”. For the same compound, the Activity [11] was “Toxic”, the Activity [12] was “tde” and the Activity [13] was “tde”. For the same compound, the Activity [14] was under 5.4%, the Activity [15] was “Toxic” and the Activity [16] was “Toxic”. The Activity [17] was “Non-toxic”, the Drug uptake [18] was “Active” and the Activity [19] was “tde”. The Drug uptake [20] was “Active” and the Activity [21] was “tde”.

In the case of `Cc1cc(CC(=O)O)n(C)c1C(=O)c1ccc(Cl)cc1` [ZOMEPIRAC], the Activity [22] is reported as “Non-toxic”, the Activity [23] is reported as “Non-toxic” and the Activity [24] is reported as “Non-toxic”.
